Experimental data taken from ChEMBL document CHEMBL4811271, “Computer-aided design of 1,4-naphthoquinone-based inhibitors targeting cruzain and rhodesain cysteine proteases” (Bioorg Med Chem, 2021).
pIC50, pKi: −log10 of the molar value. Active and inactive are the calls of the source. The rule behind the calls is not given here.

Key:
[1] = biological target: Rhodesain (Trypanosoma brucei rhodesiense) (UniProt Q95PM0); experiment: Inhibition of recombinant Trypanosoma brucei rhodesain at 100 uM using Z-FR-AMC as substrate preincubated for 10 mins followed by substrate addition measured for 5 mins by fluorimetric analysis relative to control
Method in brief: (§1)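 Recombinant enzyme (cruzain expressed in-house; rhodesain donated) at 0.5 nM in 0.1 M sodium acetate pH 5.5 with 1 mM DTT and 0.01% Triton X-100. Compound pre-incubated with enzyme 10 min, then 2.5 µM Z-FR-AMC added. Fluorescence followed 5 min. Activity taken from initial rates against DMSO control, E64 as positive control. Screen at 100 µM. IC50 from ≥8 concentrations by nonlinear regression. Two independent experiments in triplicate.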

[2] = biological target: Cruzipain (Trypanosoma cruzi) (UniProt P25779); experiment: Inhibition of recombinant Trypanosoma cruzi cruzain at 100 uM using Z-FR-AMC as substrate preincubated for 10 mins followed by substrate addition measured for 5 mins by fluorimetric analysis relative to control; method in brief: as §1
[3] = biological target: T1, Rhodesain (Trypanosoma brucei rhodesiense, UniProt Q95PM0); experiment: Inhibition of recombinant Trypanosoma brucei rhodesain using Z-FR-AMC as substrate by fluorimetric analysis relative to control
Method in brief: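 Rhodesain (recombinant, gift) 0.5 nM in 0.1 M sodium acetate pH 5.5 with 1 mM DTT and 0.01% Triton X-100. Z-FR-AMC substrate 2.5 µM, read by fluorescence over 5 min. Activity from initial rates versus DMSO control, with E64 as positive control. Two independent experiments in triplicate. IC50 from at least 8 concentrations by nonlinear regression.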

[4] = biological target: Rhodesain (Trypanosoma brucei rhodesiense) (UniProt Q95PM0); experiment: Inhibition of recombinant Trypanosoma brucei rhodesain at 100 uM using Z-FR-AMC as substrate by fluorimetric analysis relative to control; method in brief: as §1
[5] = biological target: Rhodesain (Trypanosoma brucei rhodesiense) (UniProt Q95PM0); experiment: Reversible inhibition of recombinant Trypanosoma brucei rhodesain using Z-FR-AMC as substrate measured for 30 mins by fluorimetric analysis
Method in brief: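 Rhodesain at 100-fold final assay concentration incubated 30 min with compound at 10-fold its IC50. The mixture was then diluted 100-fold into buffer with 2.5 µM Z-FR-AMC, giving standard enzyme level and 0.1× IC50. AMC release was monitored continuously for 30 min and compared with vehicle control. E-64 served as irreversible reference.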

[6] = biological target: Cruzipain (Trypanosoma cruzi, UniProt P25779); experiment: Inhibition of recombinant Trypanosoma cruzi cruzain using Z-FR-AMC as substrate preincubated for 10 mins followed by substrate addition measured for 5 mins by fluorimetric analysis relative to control; method in brief: as §1
[7] = biological target: T1, Rhodesain; experiment: Inhibition of recombinant Trypanosoma brucei rhodesain using Z-FR-AMC as substrate preincubated for 10 mins followed by substrate addition measured for 5 mins by fluorimetric analysis relative to control
Method in brief: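 Recombinant rhodesain (0.5 nM) in 0.1 M sodium acetate pH 5.5 with 1 mM DTT and 0.01% Triton X-100, pre-incubated with compound for 10 min before adding 2.5 µM Z-FR-AMC. Fluorescence monitored 5 min. Initial rates compared with DMSO control. Screen at 100 µM; IC50 determined for compounds above 70% inhibition, from at least 8 concentrations, two independent experiments in triplicate.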

[8] = biological target: Rhodesain (Trypanosoma brucei rhodesiense) (UniProt Q95PM0); experiment: Inhibition of recombinant Trypanosoma brucei rhodesain at 100 uM using Z-FR-AMC as substrate by fluorimetric analysis; details: TDE = time-dependent effect; method in brief: as §1
[9] = tested on: Trypanosoma cruzi; experiment: Antitrypanosomal activity against Trypanosoma cruzi Dm28c assessed as live parasite count measured after 72 hrs by optical microscopy; assay type: functional; details: read-out: LD50 (the source's name)
[10] = tested on: Vero; experiment: Cytotoxicity against African green monkey Vero cells measured after 24 hrs; assay type: functional; details: Chlorocebus sabaeus
[11] = biological target: T1, Rhodesain; experiment: Binding affinity to Trypanosoma brucei rhodesain; method in brief: as §1
[12] = biological target: Rhodesain (Trypanosoma brucei rhodesiense) (UniProt Q95PM0); experiment: Inhibition of recombinant Trypanosoma brucei rhodesain at 0.1 uM using Z-FR-AMC as substrate by fluorimetric analysis relative to control
[13] = biological target: Rhodesain (Trypanosoma brucei rhodesiense) (UniProt Q95PM0); experiment: Inhibition of recombinant Trypanosoma brucei rhodesain at 0.1 uM using Z-FR-AMC as substrate preincubated for 10 mins followed by substrate addition by fluorimetric analysis relative to control

T1 sequence (Q95PM0 whole entry): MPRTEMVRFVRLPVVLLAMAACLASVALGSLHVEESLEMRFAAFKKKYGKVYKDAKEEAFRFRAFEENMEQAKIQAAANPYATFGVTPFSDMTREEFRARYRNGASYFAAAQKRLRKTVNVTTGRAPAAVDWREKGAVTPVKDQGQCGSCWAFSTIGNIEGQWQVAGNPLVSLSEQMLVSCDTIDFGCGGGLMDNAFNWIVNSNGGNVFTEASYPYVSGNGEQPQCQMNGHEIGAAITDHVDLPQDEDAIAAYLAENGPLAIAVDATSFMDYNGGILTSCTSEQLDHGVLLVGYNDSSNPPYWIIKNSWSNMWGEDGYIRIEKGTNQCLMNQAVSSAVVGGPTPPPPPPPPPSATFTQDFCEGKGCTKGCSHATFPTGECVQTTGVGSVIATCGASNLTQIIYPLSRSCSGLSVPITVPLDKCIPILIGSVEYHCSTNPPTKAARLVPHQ
Chain of Rhodesain (Trypanosoma brucei rhodesiense) (Q95PM0 1-450): as the sequence (Q95PM0 whole entry) above
Chain of Cruzipain (P25779 whole entry): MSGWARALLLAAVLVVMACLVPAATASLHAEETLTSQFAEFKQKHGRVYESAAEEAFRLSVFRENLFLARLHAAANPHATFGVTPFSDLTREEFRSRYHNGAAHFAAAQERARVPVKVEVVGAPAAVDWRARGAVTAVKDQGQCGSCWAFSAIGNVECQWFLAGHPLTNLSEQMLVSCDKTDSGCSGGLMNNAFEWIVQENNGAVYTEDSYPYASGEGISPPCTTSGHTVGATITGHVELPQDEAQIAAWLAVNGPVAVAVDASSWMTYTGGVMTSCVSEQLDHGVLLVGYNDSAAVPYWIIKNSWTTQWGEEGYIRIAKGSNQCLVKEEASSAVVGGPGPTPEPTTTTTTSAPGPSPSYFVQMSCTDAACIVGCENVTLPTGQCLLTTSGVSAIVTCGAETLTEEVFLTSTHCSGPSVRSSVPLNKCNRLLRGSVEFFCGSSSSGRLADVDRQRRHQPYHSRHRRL
Chain of Cruzipain (Trypanosoma cruzi) (P25779 123-467 limits assumed): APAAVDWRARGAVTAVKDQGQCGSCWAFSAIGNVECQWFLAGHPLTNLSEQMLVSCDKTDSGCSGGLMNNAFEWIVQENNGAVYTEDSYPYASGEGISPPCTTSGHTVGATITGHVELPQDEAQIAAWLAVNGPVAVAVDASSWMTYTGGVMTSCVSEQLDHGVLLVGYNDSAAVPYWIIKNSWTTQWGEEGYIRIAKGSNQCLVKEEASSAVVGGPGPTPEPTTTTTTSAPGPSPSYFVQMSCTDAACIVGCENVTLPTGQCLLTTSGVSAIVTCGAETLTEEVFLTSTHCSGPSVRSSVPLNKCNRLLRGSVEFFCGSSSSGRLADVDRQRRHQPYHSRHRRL

Structure (SMILES) | inhibition [1] | inhibition [2] | pIC50 [3] | inhibition [4] | inhibition [5] | pIC50 [7] | also measured
O=C1C=C(O)c2ccccc2/C1=N/NC(=O)c1ccncc1 | 52% | 66% | – | – | – | – | –
O=C1C=C(Nc2ccc(S(=O)(=O)Nc3ccccn3)cc2)C(=O)c2ccccc21 | 93% | 95% | 4.52 | 48% | Active | 5.74 | pIC50 [6]: 5.20; inhibition [8]: Tde
CC(C)=CCC1=C(O)c2ccccc2/C(=N/NC(N)=S)C1=O | 82% | 83% | 4.18 | 79% | Active | 4.55 | pIC50 [6]: 4.47
CC1(C)CCC2=C(O1)C1(CO1)c1ccccc1C2=O (stereo not given) | – | – | – | – | – | – | LC50 [9]: < 3.1 µM; CC50 [10]: > 50 µM
O=C1C(Cl)=C(Cl)C(=O)c2ccccc21 | 56% | 49% | – | – | – | – | –
COC1=CC(=O)c2ccccc2C1=O | 27% | 32% | – | – | – | – | –
O=C1C=C(Br)C(=O)c2ccccc21 | 50% | 51% | – | – | – | – | –
CC(C)C[C@H](NC(=O)[C@H](Cc1ccccc1)NC1=C(C#N)C(=O)c2ccccc2C1=O)C(=O)O | – | – | – | – | – | – | pKi [11]: 9.30
CC(C)=CCC1=C(O)C(=O)c2ccccc2C1=O [LAPACHOL] | 70% | 35% | < 4.00 | 18% | Active | 4.24 | inhibition [8]: Tde
O=C1C=C(Nc2ccccc2)C(=O)c2ccccc21 | 61% | 48% | – | – | – | – | –
CC(NC1=CC(=O)c2ccccc2C1=O)c1ccccc1 (stereo not given) | 23% | 26% | – | – | – | – | –
Cc1cc(NS(=O)(=O)c2ccc(NC3=CC(=O)c4ccccc4C3=O)cc2)no1 | 1% | 6% | – | – | – | – | –
CC(C)C[C@H](NC(=O)[C@H]1O[C@@H]1C(=O)O)C(=O)NCCCCN=C(N)N [E-64] | – | – | – | – | Active | 8.51 | inhibition [12]: 7%; pIC50 [6]: 7.70; inhibition [13]: 95%
O=C(NNC1=CC(=O)c2ccccc2C1=O)c1ccncc1 | 37% | 37% | – | – | – | – | –
O=C1C=C(O)C(=O)c2ccccc21 [LAWSONE] | 77% | 58% | < 4.00 | 27% | Active | 4.48 | inhibition [8]: Tde
CC(C)=CCC1=C(O)c2ccccc2/C(=N/NC(=O)c2ccncc2)C1=O | 87% | 76% | 4.54 | 73% | Active | 4.70 | pIC50 [6]: 4.48
